Measured values taken from ChEMBL document CHEMBL5620421, “2,6-Disubstituted 7-(naphthalen-2-ylmethyl)-7H-purines as a new class of potent antitubercular agents inhibiting DprE1” (Eur J Med Chem, 2023).
In brackets after ≈: the same amount, converted by molar mass. Activity calls are given as the source filed them. The calls are words filed in the database; no cut-off is given here.

How the values were obtained:
Klebsiella pneumoniae [1] = experiment: Antibacterial activity against ESBL positive Klebsiella pneumoniae C1914 assessed as inhibition of bacterial growth incubated for 24 to 48 hrs by microdilution broth method; type: functional, organism-based; conditions: time 24-48 hrs
Summary of the method: (§1)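 Clinical isolates kept at –70 °C and subcultured twice on Mueller-Hinton agar, using the second subculture. Broth microdilution in Mueller-Hinton broth at pH 7.4 with two-fold serial compound dilutions and DMSO ≤1% final. Inoculum was 10 μL of a 1.5 × 10⁸ CFU/mL suspension. Incubated at 36 °C ± 1 °C and read at 24 h and 48 h. MIC taken as 95% growth inhibition.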

[2] = Selectivity index, ratio of IC50 for cytotoxicity against human HepG2 cells by MTT assay to MIC99 for antitubercular activity against Mycobacterium tuberculosis CNCTC My 331/88 (H37Rv) assessed as inhibition of bacterial growth measured after 14 days of incubation; type: functional; conditions: time 14 day
Summary of the method: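 HepG2 cells, 15 × 10³/well, were attached overnight and exposed 24 h to serial dilutions (DMSO ≤1%). Read by MTT at 0.5 mg/mL for 1 h and 570 nm. IC50 from 4-parameter regression, three independent experiments in triplicate. SI is HepG2 IC50 divided by H37Rv MIC99.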

Klebsiella pneumoniae [3] = experiment: Antibacterial activity against ESBL negative Klebsiella pneumoniae C1950 assessed as inhibition of bacterial growth incubated for 24 to 48 hrs by microdilution broth method; type: functional, organism-based; conditions: time 24-48 hrs; summary of the method: as §1
Pseudomonas aeruginosa = experiment: Antibacterial activity against multidrug-resistant Pseudomonas aeruginosa A1245 assessed as inhibition of bacterial growth incubated for 24 to 48 hrs by microdilution broth method; type: functional, organism-based; conditions: time 24-48 hrs
Summary of the method: (§2)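 Clinical isolates, stored at −70 °C, were passaged twice on Mueller-Hinton agar. Broth microdilution in Mueller-Hinton broth, pH 7.4, with twofold serial dilutions. DMSO was at most 1% final. Inoculum 1.5 × 10⁸ CFU/mL suspension. MIC is 95% growth inhibition, read after 24 and 48 h at 36 °C.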

Staphylococcus aureus [4] = experiment: Antibacterial activity against methicilin-resistant Staphylococcus aureus C1923 assessed as inhibition of bacterial growth incubated for 24 to 48 hrs by microdilution broth method; type: functional, organism-based; conditions: time 24-48 hrs; summary of the method: as §2
Enterococcus faecium = experiment: Antibacterial activity against vancomycin-resistant Enterococcus faecium assessed as inhibition of bacterial growth incubated for 24 to 48 hrs by microdilution broth method; type: functional, organism-based; conditions: time 24-48 hrs; summary of the method: as §2
Mycobacterium kansasii [5] = experiment: Antitubercular activity against Mycobacterium kansasii CNCTC My 235/80 assessed as inhibition of bacterial growth measured after 7 days of incubation by Sulas semisynthetic medium based assay; type: functional; conditions: CNCTC My 235/80, 168 h, time 7 day
Summary of the method: (§3)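 Micromethod in Sula's semisynthetic medium. MIC is the lowest concentration inhibiting >99% of the mycobacterial population. Isoniazid was the standard.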

Mycobacterium avium [6] = experiment: Antitubercular activity against Mycobacterium avium CNCTC My 330/88 assessed as inhibition of bacterial growth measured after 14 days of incubation by Sulas semisynthetic medium based assay; type: functional; conditions: CNCTC My 330/88, 336 h, time 14 day
Summary of the method: (§4)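 M. avium was tested by the micromethod in Sula's semisynthetic medium. Compounds in DMSO at 1000 to 0.5 μmol/L. Incubation at 37 °C, read at 14 and 21 days. MIC is the lowest concentration giving >99% growth inhibition.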

Mycobacterium kansasii [7] = experiment: Antitubercular activity against Mycobacterium kansasii CNCTC My 235/80 assessed as inhibition of bacterial growth measured after 14 days of incubation by Sulas semisynthetic medium based assay; type: functional; conditions: CNCTC My 235/80, 336 h, time 14 day; summary of the method: as §3
[8] = system: Staphylococcus epidermidis; experiment: Antibacterial activity against Staphylococcus epidermidis C1936 assessed as inhibition of bacterial growth incubated for 24 to 48 hrs by microdilution broth method; type: functional, organism-based; conditions: time 24-48 hrs; summary of the method: as §1
Mycobacterium kansasii [9] = experiment: Antitubercular activity against Mycobacterium kansasii CNCTC My 235/80 assessed as inhibition of bacterial growth measured after 21 days of incubation by Sulas semisynthetic medium based assay; type: functional; conditions: CNCTC My 235/80, 504 h, time 21 day; summary of the method: as §3
[10] = system: Mycobacterium tuberculosis; experiment: Antitubercular activity against Mycobacterium tuberculosis CNCTC My 331/88 (H37Rv) assessed as inhibition of bacterial growth measured after 21 days of incubation by Sulas semisynthetic medium based assay; type: functional; conditions: 504 h, time 21 day
Summary of the method: (§5)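 Micromethod MIC in Sula's semisynthetic medium. MIC is the lowest concentration inhibiting >99% of the mycobacterial population. Isoniazid was the standard drug.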

Mycobacterium avium [11] = experiment: Antitubercular activity against Mycobacterium avium CNCTC My 330/88 assessed as inhibition of bacterial growth measured after 21 days of incubation by Sulas semisynthetic medium based assay; type: functional; conditions: CNCTC My 330/88, 504 h, time 21 day; summary of the method: as §4
Staphylococcus aureus [12] = experiment: Antibacterial activity against Staphylococcus aureus C1947 assessed as inhibition of bacterial growth incubated for 24 to 48 hrs by microdilution broth method; type: functional, organism-based; conditions: time 24-48 hrs; summary of the method: as §1
HepG2 = experiment: Cytotoxicity against human HepG2 cells incubated for 24 hrs by MTT assay; type: functional, cell-based; conditions: HepG2, 24 h
Summary of the method: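 HepG2 cells in DMEM with 10% FBS, seeded at 15 × 10³ cells/well and attached overnight. Exposed for 24 h to serial dilutions prepared from DMSO stocks, final DMSO ≤1%. Then given fresh medium with 0.5 mg/mL MTT for 1 h at 37 °C. Formazan dissolved in DMSO and read at 570 nm. IC50 from 4-parameter nonlinear regression; three independent experiments in triplicate, mean ± SD.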

[13] = system: Mycobacterium tuberculosis; experiment: Antitubercular activity against Mycobacterium tuberculosis CNCTC My 331/88 (H37Rv) assessed as inhibition of bacterial growth measured after 14 days of incubation by Sulas semisynthetic medium based assay; type: functional; conditions: 336 h, time 14 day; summary of the method: as §5
Escherichia coli = experiment: Antibacterial activity against Escherichia coli A1235 assessed as inhibition of bacterial growth incubated for 24 to 48 hrs by microdilution broth method; type: functional, organism-based; conditions: time 24-48 hrs; summary of the method: as §1

Structure (SMILES) | Activity (Klebsiella pneumoniae [1]) | Selectivity Index [2] | Activity (Klebsiella pneumoniae [3]) | Activity (Pseudomonas aeruginosa) | Activity (Staphylococcus aureus [4]) | Activity (Enterococcus faecium) | MIC99 (Mycobacterium kansasii [5]) [µM] | MIC99 (Mycobacterium avium [6]) [µM] | MIC99 (Mycobacterium kansasii [7]) [µM] | Activity [8] | MIC99 (Mycobacterium kansasii [9]) [µM] | MIC99 [10] [µM] | MIC99 (Mycobacterium avium [11]) [µM] | Activity (Staphylococcus aureus [12]) | IC50 (HepG2) [µM] | MIC99 [13] [µM] | Activity (Escherichia coli)
CNc1nc(N2CCOCC2)nc2ncn(Cc3ccc4ccccc4c3)c12 | inactive | 14.7 | inactive | inactive | inactive | inactive | 8 (≈ 3 µg/mL) | > 500 | 8 (≈ 3 µg/mL) | inactive | 8 (≈ 3 µg/mL) | 4 (≈ 1.5 µg/mL) | > 500 | inactive | 58.8 | 4 (≈ 1.5 µg/mL) | inactive
CN(c1nc2ncn(Cc3ccc4ccccc4c3)c2c(=O)[nH]1)C1CC1 | inactive | >7.8 | inactive | inactive | inactive | inactive | 125 (≈ 43.2 µg/mL) | > 500 | 250 (≈ 86.4 µg/mL) | inactive | 500 (≈ 173 µg/mL) | 16 (≈ 5.53 µg/mL) | > 500 | inactive | > 125 | 16 (≈ 5.53 µg/mL) | inactive
CCCNc1nc(N2CCOCC2)nc2ncn(Cc3ccc4ccccc4c3)c12 | inactive | 10.1 | inactive | inactive | inactive | inactive | 8 (≈ 3.22 µg/mL) | 125 (≈ 50.3 µg/mL) | 8 (≈ 3.22 µg/mL) | inactive | 16 (≈ 6.44 µg/mL) | 4 (≈ 1.61 µg/mL) | 125 (≈ 50.3 µg/mL) | inactive | 40.5 | 4 (≈ 1.61 µg/mL) | inactive
O=c1[nH]c(N2CCOCC2)nc2ncn(Cc3ccc(Cl)c(Cl)c3)c12 | inactive | >7.8 | inactive | inactive | inactive | inactive | > 500 | > 500 | > 500 | inactive | > 500 | 32 (≈ 12.2 µg/mL) | > 500 | inactive | > 125 | 16 (≈ 6.08 µg/mL) | inactive
Clc1nc(N2CCOCC2)nc2ncn(Cc3ccc4ccccc4c3)c12 | inactive | 4.09 | inactive | inactive | inactive | inactive | 16 (≈ 6.08 µg/mL) | > 500 | 32 (≈ 12.2 µg/mL) | inactive | 64 (≈ 24.3 µg/mL) | 16 (≈ 6.08 µg/mL) | > 500 | inactive | 65.6 | 16 (≈ 6.08 µg/mL) | inactive
CC(C)c1ccc(Cn2cnc3nc(N4CCOCC4)[nH]c(=O)c32)cc1 | inactive | >7.8 | inactive | inactive | inactive | inactive | > 500 | > 500 | > 500 | inactive | > 500 | 32 (≈ 11.3 µg/mL) | > 500 | inactive | > 125 | 16 (≈ 5.65 µg/mL) | inactive
CCNc1nc(N2CCOCC2)nc2ncn(Cc3ccc4cc(F)ccc4c3)c12 | inactive | 10.18 | inactive | inactive | inactive | inactive | 16 (≈ 6.5 µg/mL) | > 500 | 16 (≈ 6.5 µg/mL) | inactive | 16 (≈ 6.5 µg/mL) | 8 (≈ 3.25 µg/mL) | > 500 | inactive | 40.7 | 4 (≈ 1.63 µg/mL) | inactive
CCSc1nc(N2CCOCC2)nc2ncn(Cc3ccc4ccccc4c3)c12 | inactive | 16.1 | inactive | inactive | inactive | inactive | 32 (≈ 13 µg/mL) | > 500 | 64 (≈ 26 µg/mL) | inactive | 125 (≈ 50.7 µg/mL) | 4 (≈ 1.62 µg/mL) | > 500 | inactive | 64.2 | 4 (≈ 1.62 µg/mL) | inactive
CCCCNc1nc(N2CCOCC2)nc2ncn(Cc3ccc4ccccc4c3)c12 | inactive | 7.7 | inactive | inactive | inactive | inactive | 8 (≈ 3.33 µg/mL) | 64 (≈ 26.7 µg/mL) | 8 (≈ 3.33 µg/mL) | inactive | 8 (≈ 3.33 µg/mL) | 4 (≈ 1.67 µg/mL) | 125 (≈ 52.1 µg/mL) | inactive | 30.8 | 4 (≈ 1.67 µg/mL) | inactive
CN(C)c1nc(N2CCOCC2)nc2ncn(Cc3ccc4ccccc4c3)c12 | inactive | 6.99 | inactive | inactive | inactive | inactive | 32 (≈ 12.4 µg/mL) | 500 (≈ 194 µg/mL) | 64 (≈ 24.9 µg/mL) | inactive | 125 (≈ 48.6 µg/mL) | 16 (≈ 6.22 µg/mL) | 500 (≈ 194 µg/mL) | inactive | 55.9 | 8 (≈ 3.11 µg/mL) | inactive
CCNc1nc(N2CCOCC2)nc2ncn(Cc3ccc4ccccc4n3)c12 | inactive | 24.08 | inactive | inactive | inactive | inactive | 64 (≈ 24.9 µg/mL) | > 250 | 64 (≈ 24.9 µg/mL) | inactive | 64 (≈ 24.9 µg/mL) | 8 (≈ 3.12 µg/mL) | > 250 | inactive | 96.4 | 4 (≈ 1.56 µg/mL) | inactive
CCN(CC)c1nc2ncn(Cc3ccc4ccccc4c3)c2c(=O)[nH]1 | inactive |  | inactive | inactive | inactive | inactive | > 500 | > 500 | > 500 | inactive | > 500 | > 500 | > 500 | inactive |  | > 500 | inactive
